In ChEMBL document CHEMBL1143553, “Muscarinic allosteric enhancers of ligand binding: pivotal pharmacophoric elements in hexamethonio-type agents” (J Med Chem, 2005):

Assays:
Format in all cases: tissue-based
[1] = target: T1, Muscarinic acetylcholine receptor M2 (Sus scrofa) (UniProt P06199); assay: Inhibition of [3H]NMS dissociation from muscarinic acetylcholine receptor M2 of pig heart ventricle homogenates; n=5
T1 sequence (whole entry): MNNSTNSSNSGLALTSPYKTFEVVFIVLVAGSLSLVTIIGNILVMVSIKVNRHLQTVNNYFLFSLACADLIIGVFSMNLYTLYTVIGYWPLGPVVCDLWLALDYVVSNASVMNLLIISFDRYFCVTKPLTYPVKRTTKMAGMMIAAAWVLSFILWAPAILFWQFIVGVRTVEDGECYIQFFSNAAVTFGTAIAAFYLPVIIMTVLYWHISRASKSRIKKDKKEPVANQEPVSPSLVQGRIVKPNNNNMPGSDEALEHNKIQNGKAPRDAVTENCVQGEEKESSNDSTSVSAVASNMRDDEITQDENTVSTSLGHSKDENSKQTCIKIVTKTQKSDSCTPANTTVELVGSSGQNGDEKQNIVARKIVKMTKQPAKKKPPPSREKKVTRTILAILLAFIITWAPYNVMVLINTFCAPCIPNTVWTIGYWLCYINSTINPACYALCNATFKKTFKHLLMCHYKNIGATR
Method in brief: (§1)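 Two-point kinetic dissociation assay in porcine heart homogenates (M2) at 37 °C, 3 mM MgHPO4/50 mM Tris-HCl, pH 7.3. Membranes were preincubated 30 min with 0.2 nM [3H]NMS. Dissociation was started by 1 µM atropine alone or plus test compound, and specific binding measured at t = 0 and 10. Apparent k-1 relative to control was plotted against log concentration and fitted by four-parameter logistic (slope unity) for EC50,diss.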

[2] = target: T1, Muscarinic acetylcholine receptor M2 (Sus scrofa); assay: Cooperativity for muscarinic acetylcholine receptor M2 of pig heart ventricle homogenates; n=5
Method in brief: (§2)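 Pig heart ventricle homogenate (M2) equilibrium binding at 37 °C in 3 mM MgHPO4/50 mM Tris-HCl, pH 7.3. Increasing concentrations of test compound were incubated with membranes and 0.2 nM [3H]NMS. Incubation time for equilibrium in presence of allosteric agent was computed from dissociation kinetics. Nonspecific binding was defined with 1 µM atropine. Bound and free were separated by vacuum filtration, with scintillation counting.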

[3] = target: T1, Muscarinic acetylcholine receptor M2 (Sus scrofa); assay: Affinity for muscarinic acetylcholine receptor M2 of pig heart ventricle homogenates; n=5; method in brief: as §2
[4] = target: T1, Muscarinic acetylcholine receptor M2 (Sus scrofa); assay: Inhibition of [3H]NMS dissociation from muscarinic acetylcholine receptor M2 of pig heart ventricle homogenates; n=11; method in brief: as §1
[5] = target: T1, Muscarinic acetylcholine receptor M2 (Sus scrofa); assay: Cooperativity for muscarinic acetylcholine receptor M2 of pig heart ventricle homogenates; n=8; method in brief: as §2
[6] = target: T1, Muscarinic acetylcholine receptor M2 (Sus scrofa); assay: Affinity for muscarinic acetylcholine receptor M2 of pig heart ventricle homogenates; n=8; method in brief: as §2
[7] = target: T1, Muscarinic acetylcholine receptor M2 (Sus scrofa); assay: Inhibition of [3H]NMS dissociation from muscarinic acetylcholine receptor M2 of pig heart ventricle homogenates; n=3; method in brief: as §1
[8] = target: T1, Muscarinic acetylcholine receptor M2 (Sus scrofa); assay: Cooperativity against muscarinic acetylcholine receptor M2 of pig heart ventricle homogenates; n=; method in brief: as §2
[9] = target: T1, Muscarinic acetylcholine receptor M2 (Sus scrofa); assay: Affinity for muscarinic acetylcholine receptor M2 of pig heart ventricle homogenates; n=3; method in brief: as §2
[10] = target: T1, Muscarinic acetylcholine receptor M2 (Sus scrofa); assay: Inhibition of [3H]NMS dissociation from muscarinic acetylcholine receptor M2 of pig heart ventricle homogenates; n=6; method in brief: as §1
[11] = target: T1, Muscarinic acetylcholine receptor M2 (Sus scrofa); assay: Cooperativity for muscarinic acetylcholine receptor M2 of pig heart ventricle homogenates; n=4; method in brief: as §2
[12] = target: T1, Muscarinic acetylcholine receptor M2 (Sus scrofa); assay: Affinity for muscarinic acetylcholine receptor M2 of pig heart ventricle homogenates; n=4; method in brief: as §2

Work on `CC(C)(CN1C(=O)c2ccccc2C1=O)C[N+](C)(C)CCCCCC[N+](C)(C)CC(C)(C)CN1C(=O)c2cccc3cccc(c23)C1=O` yielded a pEC50 diss [1] of 7.73, a p alpha [2] of 0.56 and a pKA [3] of 7.41.

In the case of `CC(C)(CN1C(=O)c2cccc3cccc(c23)C1=O)C[N+](C)(C)CCCCCC[N+](C)(C)CCCN1C(=O)c2ccccc2C1=O`, the pEC50 diss [4] is reported as 8.36, the p alpha [5] is reported as 0.37 and the pKA [6] is reported as 8.29.

For `CC(C)(CN1C(=O)c2ccccc2C1=O)C[N+](C)(C)CCCCCC[N+](C)(C)CCCN1C(=O)c2cccc3cccc(c23)C1=O`, the pEC50 diss [7] was 7.28, the p alpha [8] was -0.01 and the pKA [9] was 7.28.

For `C[N+](C)(CCCCCC[N+](C)(C)CCCN1C(=O)c2cccc3cccc(c23)C1=O)CCCN1C(=O)c2ccccc2C1=O`, the pEC50 diss [10] was 6.94, the p alpha [11] was -0.2 and the pKA [12] was 7.24.
